SMILES strings stand for the structures.

In experiment [1] the target is T1, Serine/threonine-protein kinase 3 (Homo sapiens) (UniProt Q13188).
T1 sequence (whole entry): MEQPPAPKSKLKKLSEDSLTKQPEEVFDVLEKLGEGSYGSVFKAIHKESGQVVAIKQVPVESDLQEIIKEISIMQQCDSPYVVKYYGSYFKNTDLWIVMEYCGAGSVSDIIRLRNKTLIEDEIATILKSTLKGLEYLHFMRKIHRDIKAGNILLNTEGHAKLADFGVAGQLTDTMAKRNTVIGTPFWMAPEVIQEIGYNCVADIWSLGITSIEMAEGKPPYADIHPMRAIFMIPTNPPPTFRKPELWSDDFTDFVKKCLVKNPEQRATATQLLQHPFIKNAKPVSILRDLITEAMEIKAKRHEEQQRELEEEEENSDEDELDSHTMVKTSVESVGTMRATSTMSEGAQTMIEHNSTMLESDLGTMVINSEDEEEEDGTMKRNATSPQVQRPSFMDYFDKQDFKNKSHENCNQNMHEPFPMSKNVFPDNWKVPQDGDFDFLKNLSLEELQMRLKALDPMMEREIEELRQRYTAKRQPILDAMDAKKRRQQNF
Kind of experiment: Competitive binding affinity to MST2 (unknown origin) at 10 uM in presence of ATP relative to control.

The target of experiment [2] is MAP kinase-activated protein kinase 2 (Homo sapiens) (UniProt P49137). Kind of experiment: Competitive binding affinity to MAPKAPK2 (unknown origin) at 10 uM in presence of ATP relative to control.
In experiment [3] the target is Cyclin-dependent kinase 7 (Homo sapiens, UniProt P50613). The experiment is described as follows: Competitive binding affinity to CDK7 (unknown origin) at 10 uM in presence of ATP relative to control.
Experiment [4] addresses 5'-AMP-activated protein kinase catalytic subunit alpha-2 (Homo sapiens) (UniProt P54646). The experiment is described as follows: Competitive binding affinity to AMPKalpha2 (unknown origin) at 10 uM in presence of ATP relative to control. In outline: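 In vitro ATP-site competition binding assay across a diverse panel of 128 kinases, with each compound tested at a single concentration. Kinase binding is expressed relative to control.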

The target of experiment [5] is ALK tyrosine kinase receptor (Homo sapiens) (UniProt Q9UM73). The experiment is described as follows: Competitive binding affinity to ALK (unknown origin) at 10 uM in presence of ATP relative to control.
In experiment [6] the target is Activin receptor type-2A (Homo sapiens) (UniProt P27037). The experiment is described as follows: Competitive binding affinity to ACVR2A (unknown origin) at 10 uM in presence of ATP relative to control.
For experiment [7], the target named is T2, Non-receptor tyrosine-protein kinase TNK1 (Homo sapiens) (UniProt Q13470).
T2 sequence (whole entry): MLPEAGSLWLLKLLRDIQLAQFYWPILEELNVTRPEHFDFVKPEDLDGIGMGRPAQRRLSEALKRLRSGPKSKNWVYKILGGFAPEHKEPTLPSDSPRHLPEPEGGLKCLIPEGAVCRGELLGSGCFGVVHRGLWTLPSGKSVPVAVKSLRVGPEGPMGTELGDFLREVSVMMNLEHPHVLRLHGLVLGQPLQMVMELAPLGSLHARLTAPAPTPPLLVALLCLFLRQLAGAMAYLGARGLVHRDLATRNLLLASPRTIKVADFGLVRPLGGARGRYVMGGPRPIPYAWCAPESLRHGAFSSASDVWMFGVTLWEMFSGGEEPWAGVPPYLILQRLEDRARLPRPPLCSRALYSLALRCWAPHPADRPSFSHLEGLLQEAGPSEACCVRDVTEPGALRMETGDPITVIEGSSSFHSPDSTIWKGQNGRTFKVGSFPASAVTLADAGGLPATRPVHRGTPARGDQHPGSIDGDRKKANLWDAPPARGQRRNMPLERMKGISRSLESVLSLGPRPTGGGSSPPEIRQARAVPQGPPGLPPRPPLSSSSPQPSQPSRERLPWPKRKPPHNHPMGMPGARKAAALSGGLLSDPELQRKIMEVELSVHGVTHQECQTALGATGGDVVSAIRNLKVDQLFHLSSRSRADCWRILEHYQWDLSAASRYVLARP
Kind of experiment: Competitive binding affinity to TNK1 (unknown origin) at 10 uM in presence of ATP relative to control.

Experiment [8] concerns the target SRSF protein kinase 1 (Homo sapiens) (UniProt Q96SB4). The experiment is described as follows: Competitive binding affinity to SRPK1 (unknown origin) at 10 uM in presence of ATP relative to control.
Experiment [9] concerns the target Ribosomal protein S6 kinase alpha-6 (Homo sapiens) (UniProt Q9UK32). The experiment is described as follows: Competitive binding affinity to RPS6KA6 kinase domain 2 (unknown origin) at 10 uM in presence of ATP relative to control.
The target in experiment [10] is T3, Muscle, skeletal receptor tyrosine-protein kinase (Homo sapiens) (UniProt O15146).
T3 sequence (whole entry): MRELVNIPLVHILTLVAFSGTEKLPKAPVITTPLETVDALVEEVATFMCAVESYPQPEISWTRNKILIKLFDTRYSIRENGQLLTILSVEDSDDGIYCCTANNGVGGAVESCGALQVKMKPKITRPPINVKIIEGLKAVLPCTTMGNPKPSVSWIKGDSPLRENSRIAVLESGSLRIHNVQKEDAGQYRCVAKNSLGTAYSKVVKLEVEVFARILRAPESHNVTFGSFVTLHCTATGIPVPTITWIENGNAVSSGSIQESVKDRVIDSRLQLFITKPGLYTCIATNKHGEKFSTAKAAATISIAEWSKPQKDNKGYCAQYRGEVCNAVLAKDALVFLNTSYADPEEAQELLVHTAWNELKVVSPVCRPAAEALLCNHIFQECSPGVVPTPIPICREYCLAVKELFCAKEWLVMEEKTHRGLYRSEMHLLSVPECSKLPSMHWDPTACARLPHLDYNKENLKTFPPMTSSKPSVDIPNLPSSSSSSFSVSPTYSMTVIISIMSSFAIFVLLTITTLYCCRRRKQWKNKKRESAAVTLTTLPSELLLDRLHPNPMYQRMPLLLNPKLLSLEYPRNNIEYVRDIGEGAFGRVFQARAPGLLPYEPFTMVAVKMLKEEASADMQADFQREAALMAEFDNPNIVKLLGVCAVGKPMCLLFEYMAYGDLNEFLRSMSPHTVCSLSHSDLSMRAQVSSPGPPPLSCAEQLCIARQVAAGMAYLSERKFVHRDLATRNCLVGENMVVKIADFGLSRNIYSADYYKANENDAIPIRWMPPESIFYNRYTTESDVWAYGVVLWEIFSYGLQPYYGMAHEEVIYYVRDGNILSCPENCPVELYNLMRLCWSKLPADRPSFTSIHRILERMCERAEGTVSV
Kind of experiment: Competitive binding affinity to MUSK (unknown origin) at 10 uM in presence of ATP relative to control. An outline of the steps:
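In vitro ATP-site competition binding assay across a diverse panel of 128 kinases, with compound tested at a single concentration. Kinase selectivity scores (S15) were calculated from the panel profiles.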

The target of experiment [11] is T1, Serine/threonine-protein kinase 3 (Homo sapiens). The experiment is described as follows: Competitive binding affinity to STK3 (unknown origin) at 10 uM in presence of ATP relative to control.

SRSF protein kinase 1 (Homo sapiens), sequence (Q96SB4 whole entry, the tested form may be a part): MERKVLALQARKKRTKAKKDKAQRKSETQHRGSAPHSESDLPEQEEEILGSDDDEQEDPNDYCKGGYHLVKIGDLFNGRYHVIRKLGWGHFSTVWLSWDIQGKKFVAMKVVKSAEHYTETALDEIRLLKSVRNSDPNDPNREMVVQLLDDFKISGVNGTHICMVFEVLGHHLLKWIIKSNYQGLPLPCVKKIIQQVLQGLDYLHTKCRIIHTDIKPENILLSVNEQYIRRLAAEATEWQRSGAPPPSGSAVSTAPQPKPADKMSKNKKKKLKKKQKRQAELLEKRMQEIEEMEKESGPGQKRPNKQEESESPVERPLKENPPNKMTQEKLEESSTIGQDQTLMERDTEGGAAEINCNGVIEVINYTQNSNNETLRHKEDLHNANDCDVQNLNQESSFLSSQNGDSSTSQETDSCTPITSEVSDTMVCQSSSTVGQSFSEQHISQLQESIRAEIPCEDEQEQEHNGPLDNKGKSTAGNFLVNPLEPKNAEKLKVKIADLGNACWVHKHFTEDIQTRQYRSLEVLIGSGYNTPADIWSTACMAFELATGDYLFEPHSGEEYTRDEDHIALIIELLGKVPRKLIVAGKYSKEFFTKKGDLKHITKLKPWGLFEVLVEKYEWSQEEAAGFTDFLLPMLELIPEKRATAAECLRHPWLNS
5'-AMP-activated protein kinase catalytic subunit alpha-2 (Homo sapiens), sequence (P54646 whole entry, looked up): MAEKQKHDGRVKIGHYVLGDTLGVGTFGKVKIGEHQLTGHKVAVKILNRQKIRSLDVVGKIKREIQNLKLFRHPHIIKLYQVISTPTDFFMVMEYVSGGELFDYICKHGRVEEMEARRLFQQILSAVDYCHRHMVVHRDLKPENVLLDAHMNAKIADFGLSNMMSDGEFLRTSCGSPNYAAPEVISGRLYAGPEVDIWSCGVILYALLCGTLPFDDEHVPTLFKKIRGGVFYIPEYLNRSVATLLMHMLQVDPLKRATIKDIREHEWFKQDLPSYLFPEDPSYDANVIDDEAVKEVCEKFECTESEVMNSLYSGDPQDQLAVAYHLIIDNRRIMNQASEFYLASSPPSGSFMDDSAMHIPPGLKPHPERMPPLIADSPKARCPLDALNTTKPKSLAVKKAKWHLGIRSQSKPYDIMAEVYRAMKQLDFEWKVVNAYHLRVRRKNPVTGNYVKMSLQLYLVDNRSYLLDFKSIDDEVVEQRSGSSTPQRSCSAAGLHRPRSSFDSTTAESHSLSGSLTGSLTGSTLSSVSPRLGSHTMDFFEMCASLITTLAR
Ribosomal protein S6 kinase alpha-6 (Homo sapiens), sequence (Q9UK32 whole entry, the tested form may be a part): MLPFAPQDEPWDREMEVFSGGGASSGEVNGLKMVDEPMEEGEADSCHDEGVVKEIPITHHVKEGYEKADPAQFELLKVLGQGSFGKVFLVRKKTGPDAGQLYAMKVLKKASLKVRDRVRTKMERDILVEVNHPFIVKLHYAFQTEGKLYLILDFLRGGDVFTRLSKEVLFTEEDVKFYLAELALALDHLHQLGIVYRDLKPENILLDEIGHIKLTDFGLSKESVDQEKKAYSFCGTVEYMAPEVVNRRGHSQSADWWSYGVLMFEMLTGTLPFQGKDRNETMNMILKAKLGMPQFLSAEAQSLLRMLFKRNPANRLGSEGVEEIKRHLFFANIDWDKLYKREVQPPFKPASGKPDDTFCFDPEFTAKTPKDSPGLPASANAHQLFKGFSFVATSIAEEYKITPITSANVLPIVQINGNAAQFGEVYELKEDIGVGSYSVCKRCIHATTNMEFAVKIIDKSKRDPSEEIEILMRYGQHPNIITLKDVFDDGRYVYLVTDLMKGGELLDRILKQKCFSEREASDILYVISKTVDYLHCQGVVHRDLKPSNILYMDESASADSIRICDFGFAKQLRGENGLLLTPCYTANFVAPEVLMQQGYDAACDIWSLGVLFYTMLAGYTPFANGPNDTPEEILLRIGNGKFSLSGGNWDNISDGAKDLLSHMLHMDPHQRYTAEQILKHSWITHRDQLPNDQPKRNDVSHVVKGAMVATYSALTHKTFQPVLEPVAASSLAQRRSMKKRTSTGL
Cyclin-dependent kinase 7, sequence (P50613 whole entry): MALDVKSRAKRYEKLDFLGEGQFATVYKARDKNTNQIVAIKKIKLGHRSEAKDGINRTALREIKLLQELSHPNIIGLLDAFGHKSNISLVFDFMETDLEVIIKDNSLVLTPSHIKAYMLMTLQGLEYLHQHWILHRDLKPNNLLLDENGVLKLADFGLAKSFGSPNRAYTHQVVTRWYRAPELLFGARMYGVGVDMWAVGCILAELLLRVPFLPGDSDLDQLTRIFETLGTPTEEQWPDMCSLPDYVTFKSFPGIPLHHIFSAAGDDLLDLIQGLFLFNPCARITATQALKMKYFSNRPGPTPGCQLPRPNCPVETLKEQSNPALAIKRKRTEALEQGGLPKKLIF
ALK tyrosine kinase receptor (Homo sapiens), sequence (Q9UM73 19-1620 limits assumed): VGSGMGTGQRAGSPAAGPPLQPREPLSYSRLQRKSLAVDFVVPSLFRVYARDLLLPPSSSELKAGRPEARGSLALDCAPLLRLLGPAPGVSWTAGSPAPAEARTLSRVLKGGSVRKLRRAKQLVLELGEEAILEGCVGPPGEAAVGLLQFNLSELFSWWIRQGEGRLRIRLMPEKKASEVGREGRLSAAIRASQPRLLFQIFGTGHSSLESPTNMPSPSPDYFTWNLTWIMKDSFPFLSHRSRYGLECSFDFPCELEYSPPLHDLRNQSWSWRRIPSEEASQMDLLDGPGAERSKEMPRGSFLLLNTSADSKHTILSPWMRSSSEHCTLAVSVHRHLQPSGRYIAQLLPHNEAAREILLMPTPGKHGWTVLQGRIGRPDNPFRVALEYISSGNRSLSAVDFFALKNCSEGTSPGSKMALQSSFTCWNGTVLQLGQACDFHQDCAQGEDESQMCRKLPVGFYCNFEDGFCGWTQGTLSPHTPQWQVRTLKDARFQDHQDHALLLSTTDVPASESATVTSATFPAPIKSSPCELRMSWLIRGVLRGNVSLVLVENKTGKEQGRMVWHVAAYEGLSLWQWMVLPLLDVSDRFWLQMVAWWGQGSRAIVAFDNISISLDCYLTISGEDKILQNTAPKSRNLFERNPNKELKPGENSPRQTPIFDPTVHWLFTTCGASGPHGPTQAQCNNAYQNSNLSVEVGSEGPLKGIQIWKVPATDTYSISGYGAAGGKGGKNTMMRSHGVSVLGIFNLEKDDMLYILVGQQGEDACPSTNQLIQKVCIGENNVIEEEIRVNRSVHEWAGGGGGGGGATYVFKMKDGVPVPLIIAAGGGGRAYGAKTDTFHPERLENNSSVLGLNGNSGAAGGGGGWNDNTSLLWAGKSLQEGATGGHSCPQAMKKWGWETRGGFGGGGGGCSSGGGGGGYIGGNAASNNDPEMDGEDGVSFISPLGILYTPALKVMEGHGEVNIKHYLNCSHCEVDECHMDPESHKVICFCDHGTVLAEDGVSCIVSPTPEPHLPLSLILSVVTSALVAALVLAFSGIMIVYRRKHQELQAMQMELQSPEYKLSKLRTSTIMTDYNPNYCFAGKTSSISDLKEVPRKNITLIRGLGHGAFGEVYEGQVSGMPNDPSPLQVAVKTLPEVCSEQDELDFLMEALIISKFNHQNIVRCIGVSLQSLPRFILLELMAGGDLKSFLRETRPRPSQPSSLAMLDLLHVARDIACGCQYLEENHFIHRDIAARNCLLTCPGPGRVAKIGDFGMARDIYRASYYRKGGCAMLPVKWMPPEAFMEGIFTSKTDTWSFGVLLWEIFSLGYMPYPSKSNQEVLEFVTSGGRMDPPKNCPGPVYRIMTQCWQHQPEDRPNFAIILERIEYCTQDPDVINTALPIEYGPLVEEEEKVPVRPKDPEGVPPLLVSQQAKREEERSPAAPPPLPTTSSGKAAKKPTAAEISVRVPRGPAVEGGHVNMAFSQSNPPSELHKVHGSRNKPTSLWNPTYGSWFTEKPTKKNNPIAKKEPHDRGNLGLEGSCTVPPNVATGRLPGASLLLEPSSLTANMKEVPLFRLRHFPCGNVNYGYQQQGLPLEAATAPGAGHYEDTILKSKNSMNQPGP
Activin receptor type-2A (Homo sapiens), sequence (P27037 whole entry): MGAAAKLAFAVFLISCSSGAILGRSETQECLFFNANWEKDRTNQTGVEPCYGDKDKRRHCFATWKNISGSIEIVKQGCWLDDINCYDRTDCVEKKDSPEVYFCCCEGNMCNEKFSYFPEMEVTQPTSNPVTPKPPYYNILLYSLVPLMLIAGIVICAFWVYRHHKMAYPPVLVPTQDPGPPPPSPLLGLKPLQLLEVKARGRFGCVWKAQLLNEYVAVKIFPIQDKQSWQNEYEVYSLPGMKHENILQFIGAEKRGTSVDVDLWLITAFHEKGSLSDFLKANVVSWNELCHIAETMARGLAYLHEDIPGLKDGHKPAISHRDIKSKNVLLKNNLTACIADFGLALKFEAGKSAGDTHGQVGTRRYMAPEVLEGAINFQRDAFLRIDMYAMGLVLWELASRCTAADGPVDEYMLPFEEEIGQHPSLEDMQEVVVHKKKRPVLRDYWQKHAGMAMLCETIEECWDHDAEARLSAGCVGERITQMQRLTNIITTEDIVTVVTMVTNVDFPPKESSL
MAP kinase-activated protein kinase 2 (Homo sapiens), sequence (P49137 whole entry, looked up): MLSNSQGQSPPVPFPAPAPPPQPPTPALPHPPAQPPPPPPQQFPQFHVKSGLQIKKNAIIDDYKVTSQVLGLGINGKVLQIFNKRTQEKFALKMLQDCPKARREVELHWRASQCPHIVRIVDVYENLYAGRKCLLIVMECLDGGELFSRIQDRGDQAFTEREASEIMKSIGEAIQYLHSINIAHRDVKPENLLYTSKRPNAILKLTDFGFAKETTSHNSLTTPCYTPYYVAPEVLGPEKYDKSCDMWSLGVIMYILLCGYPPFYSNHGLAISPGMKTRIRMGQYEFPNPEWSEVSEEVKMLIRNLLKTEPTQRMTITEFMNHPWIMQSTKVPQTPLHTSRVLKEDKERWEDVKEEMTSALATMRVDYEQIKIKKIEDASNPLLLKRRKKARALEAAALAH

One may read the inhibition as the share of the control response that was lost under treatment. `O[C@H]1CC[C@H](Nc2nccc(-n3ccc4ccccc43)n2)CC1`: the inhibition in [1] is less than 50%; in experiment [2], less than 50%; in experiment [3] it was 83%; in experiment [4], less than 50%; in experiment [5], less than 50%; in [6], less than 50%. The inhibition is less than 50% in experiment [7], less than 50% in experiment [8], 84% in experiment [9] and less than 50% in experiment [10].

Turning to `O[C@H]1CC[C@H](Nc2nccc(-n3nnc4ccccc43)n2)CC1`, the inhibition in [1] is 95%; in experiment [2] it was less than 50%; in experiment [3] it was 92%; in experiment [4], 74%; in [5] it was 66%; in experiment [6] it was less than 50%. Besides, the inhibition in experiment [7] is less than 50%; in [8] it was less than 50%; in experiment [9], 100%; in [10] it was less than 50%.

`CS(=O)(=O)CCCOc1cccc2c1ccn2-c1ccnc(N[C@H]2CC[C@H](C(=O)N3CCC(O)CC3)CC2)n1`: the inhibition in experiment [3] is greater than 85%.

Regarding `O=C([C@H]1CC[C@H](Nc2nccc(-n3nnc4ccccc43)n2)CC1)N1CCOCC1`, the inhibition in [11] came out at 86%.

Take `O[C@H]1CC[C@H](Nc2nccc(-n3ncc4ccccc43)n2)CC1`: the inhibition was 81% in experiment [1]; less than 50% in experiment [2]; 81% in [3]; less than 50% in experiment [4]; 78% in experiment [5]; less than 50% in [6]. Further, the inhibition in experiment [7] was less than 50%; in [8] it was less than 50%; in [9], 100%; in [10], less than 50%.

Consider `O[C@H]1CC[C@H](Nc2nccc(-c3n[nH]c4ccccc34)n2)CC1`, for which the inhibition in [4] is 89%; in [5], 100%; in experiment [6], less than 50%; in [7] it was 81%; in [8] it was 100%; in experiment [11], 94%. Besides, the inhibition in [10] was less than 50%.

Take `N[C@H]1CC[C@H](Nc2nccc(-n3nnc4ccccc43)n2)CC1`: the inhibition in [11] turned out to be 96%.

The values above are taken from ChEMBL document CHEMBL2424622, “Development of amino-pyrimidine inhibitors of c-Jun N-terminal kinase (JNK): kinase profiling guided optimization of a 1,2,3-benzotriazole lead” (Bioorg Med Chem Lett, 2013).
